≈ marks a conversion by molar mass, not a printed value. Where only a bound is given, the exact number is not on record here.

The nature of series [1]: Cytotoxicity against human BCA1 cells after 3 days by SRB assay. The settings on record: BCA1, 72 h, read-out: ED50 (the source's name). It is filed as functional.
In series [2] the test system is HT-1080. The series can be described thus: Cytotoxicity against human HT1080 cells after 3 days by SRB assay. It is filed as functional. The settings on record: HT-1080, 72 h, read-out: ED50 (the source's name).
Series [3] is described as follows: Cytotoxicity against human LUC1 cells after 3 days by SRB assay. In kind it is functional. The settings on record: LUC1, 72 h, read-out: ED50 (the source's name). In general terms: In SRB staining, fixed cells bind dye roughly in proportion to their protein.
Series [4] concerns SK-MEL-2. The series can be described thus: Cytotoxicity against human SK-MEL-2 cells after 3 days by SRB assay. In kind it is functional. The settings on record: SK-MEL-2, 72 h, read-out: ED50 (the source's name).
Series [5] in a line: Cytotoxicity against human Col1 cells after 3 days by SRB assay. It is filed as functional. The settings on record: Col1, 72 h, read-out: ED50 (the source's name).
A short description of series [6]: Cytotoxicity against human KB cells after 3 days by SRB assay. It is filed as cell-based. The settings on record: read-out: ED50.
Series [7] can be described thus: Cytotoxicity against vinblastine-resistant human KBV1 cells after 3 days by SRB assay. The settings on record: KB-V1, 72 h, read-out: ED50 (the source's name). In kind it is functional.
Series [8] concerns P388. The experiment in a line: Cytotoxicity against mouse P388 cells after 3 days by SRB assay. It is filed as functional. The settings on record: P388, 72 h, read-out: ED50 (the source's name).
Series [9] deals with A-431. The series can be described thus: Cytotoxicity against human A431 cells after 3 days by SRB assay. The settings on record: A-431, 72 h, read-out: ED50 (the source's name). It is filed as functional.
The test system of series [10] is LNCaP. The series can be described thus: Cytotoxicity against human LNCAP cells after 3 days by SRB assay. It is filed as functional. The settings on record: 72 h, read-out: ED50 (the source's name).
Series [11] concerns ZR-75-1. The series can be described thus: Cytotoxicity against human ZR-75-1 cells after 3 days by SRB assay. In kind it is functional. The settings on record: ZR-75-1, 72 h, read-out: ED50 (the source's name).
A short description of series [12]: Cytotoxicity against human U373 cells after 3 days by SRB assay. In kind it is functional, U-373MG ATCC. The settings on record: U373 MG, 72 h, read-out: ED50 (the source's name).
The subject of series [13] is Plasmodium falciparum. The experiment in a line: Antimalarial activity after 24 hrs against chloroquine-sensitive Plasmodium falciparum D6 infected type A+ human erythrocytes by [3H]hypoxanthine uptake. It is filed as functional. The settings on record: read-out: ED50 (the source's name).
For series [14], the system named is Plasmodium falciparum. The series can be described thus: Antimalarial activity after 24 hrs against chloroquine-resistant Plasmodium falciparum W2 infected type A+ human erythrocytes by [3H]hypoxanthine uptake. In kind it is functional. The settings on record: read-out: ED50 (the source's name).
Series [15] in a line: Selectivity index, ED50 for human KB cells to ED50 for chloroquine-sensitive Plasmodium falciparum D6. In kind it is toxicity, cell-based. The settings on record: read-out: Ratio ED50. The method, boiled down:
(§1)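 Selectivity index is the ED50 in KB cells divided by the ED50 against the P. falciparum strain (D-6, chloroquine-sensitive; W-2, chloroquine-resistant). Parasite ED50s are expressed in ng/ml and KB ED50s in µg/ml.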

Series [16] in a line: Selectivity index, ED50 for human KB cells to ED50 for chloroquine-resistant Plasmodium falciparum W2. In kind it is toxicity, cell-based. The settings on record: read-out: Ratio ED50. The method, boiled down: as §1

Regarding `c1ccc2c(c1)C[C@H]1NCCc3cc4c(c-2c31)OCO4` [ANONAINE], the EC50 came to 3.3 µg/mL (≈ 12.4 µM) in series [1]; 2.4 µg/mL (≈ 9.05 µM) in [2]; 1.8 µg/mL (≈ 6.78 µM) in series [3]; 15.8 µg/mL (≈ 59.6 µM) in series [4]; 4 µg/mL (≈ 15.1 µM) in series [5]; 1.8 µg/mL (≈ 6.78 µM) in [7]. In addition, the EC50 in [8] is above 5 µg/mL; in series [9] it was 4.2 µg/mL (≈ 15.8 µM); in series [10], 2.9 µg/mL (≈ 10.9 µM); in [11], 2.7 µg/mL (≈ 10.2 µM); in [12] it was 1.5 µg/mL (≈ 5.65 µM); in series [13] it was 1.29 µg/mL (≈ 4.86 µM). Besides, the EC50 in series [14] is 1.9 µg/mL (≈ 7.16 µM). Besides, the CC50 at 72 h in series [6] came out at 2.6 µg/mL (≈ 9.8 µM). The values for the selectivity ratio in series [15] and in series [16] were 5 and 3, respectively.

Regarding `COc1cc2c(cc1OC)-c1c3c(cc4c1[C@@H](C2)N(C)CC4)OCO3`, the EC50 is 2.2 µg/mL (≈ 6.48 µM) in [1]; 1.7 µg/mL (≈ 5.01 µM) in series [2]; 6.1 µg/mL (≈ 18 µM) in series [3]; 3.8 µg/mL (≈ 11.2 µM) in [4]; 2.1 µg/mL (≈ 6.19 µM) in series [5]; 0.9 µg/mL (≈ 2.65 µM) in [7]. Besides, the EC50 in series [8] came out at 0.6 µg/mL (≈ 1.77 µM); in series [9] it was 1.7 µg/mL (≈ 5.01 µM); in series [10] it was 1.9 µg/mL (≈ 5.6 µM); in series [11] it was 2.8 µg/mL (≈ 8.25 µM); in series [12], 1.5 µg/mL (≈ 4.42 µM); in series [13] it was 1.26 µg/mL (≈ 3.71 µM). Besides, the EC50 in series [14] was 2.55 µg/mL (≈ 7.51 µM). Further, in series [6], the CC50 at 72 h came out at 1.6 µg/mL (≈ 4.71 µM). Moreover, the selectivity ratio in [15] came to 4; in [16], 2.

Regarding `COc1cc2c(cc1O)-c1c3c(cc4c1[C@@H](C2)N(C)CC4)OCO3`, the EC50 in series [1] came to 2.5 µg/mL (≈ 7.68 µM); in series [2], 2.9 µg/mL (≈ 8.91 µM); in [3] it was 3.1 µg/mL (≈ 9.53 µM); in [4], 18.8 µg/mL (≈ 57.8 µM); in series [5], 4.1 µg/mL (≈ 12.6 µM); in [7], 1.2 µg/mL (≈ 3.69 µM). Further, the EC50 in [8] stood at 0.4 µg/mL (≈ 1.23 µM); in [9] it was 12.6 µg/mL (≈ 38.7 µM); in [10], 1.9 µg/mL (≈ 5.84 µM); in [11] it was 2.1 µg/mL (≈ 6.45 µM); in [12], 1.7 µg/mL (≈ 5.22 µM); in series [13] it was 2.01 µg/mL (≈ 6.18 µM). The EC50 in series [14] is 2.88 µg/mL (≈ 8.85 µM). The CC50 at 72 h in series [6] was found to be 1.8 µg/mL (≈ 5.53 µM). Also, the selectivity ratio in series [15] and in series [16] was 1 each time.

Turning to `COc1cc2c(cc1O)C[C@H]1c3c(cc4c(c3-2)OCO4)CCN1C` [CASSYTHICINE], the EC50 in [1] came out at 6.8 µg/mL (≈ 20.9 µM); in series [2], 7.6 µg/mL (≈ 23.4 µM); in [3] it was 6.6 µg/mL (≈ 20.3 µM); in series [4], 8.9 µg/mL (≈ 27.4 µM); in [5], 7.3 µg/mL (≈ 22.4 µM); in series [7] it was 1.2 µg/mL (≈ 3.69 µM). Further, the EC50 in [8] was above 5 µg/mL; in series [9], 10.5 µg/mL (≈ 32.3 µM); in series [10] it was 6.1 µg/mL (≈ 18.7 µM); in series [11], 9.8 µg/mL (≈ 30.1 µM); in [12] it was 4.8 µg/mL (≈ 14.8 µM); in series [13], 2.29 µg/mL (≈ 7.04 µM). Moreover, in series [14], the EC50 was found to be 2.26 µg/mL (≈ 6.95 µM). Further, in series [6], the CC50 at 72 h was found to be 3 µg/mL (≈ 9.22 µM). Besides, the selectivity ratio in [15] turned out to be 2; in [16], 3.

(Values after ChEMBL document CHEMBL1147366, “Cytotoxic and antimalarial alkaloids from the tubers of Stephania pierrei” (J Nat Prod, 1993).)
